Experimental data of several laboratories.
TEK: Angiopoietin-1 receptor (TEK, Homo sapiens, UniProt Q02763)
TEK R849W: Angiopoietin-1 receptor (TEK, Homo sapiens, UniProt Q02763, R849W)
TEK Y897S: Angiopoietin-1 receptor (TEK, Homo sapiens, UniProt Q02763, Y897S)

`N#CCCc1ccc2c(c1)-c1[nH]c3ccc([N+](=O)[O-])cc3c1CC(=O)N2` has a remaining signal of 97.6% (TEK; cell-free assay; 0.5 µM).
`CNCc1ccccc1-c1csc([C@@H](C)Nc2nc(C)nc3cc(OC)c(OC)cc23)c1` has a remaining binding of 87% (TEK; cell-free assay, competition with immobilised ligand; 1 µM).
For `CC/C(=N\NC(=O)NCc1cccc(O)c1)c1ccc(O)c(C)c1O`, the inhibition was -0.2% (TEK; enzyme activity, inhibitor; 0.1 µM).
For `CCCOc1ccc(OC)c(F)c1C(=O)c1ccc(C(=O)N[C@@H]2CNC[C@H]2NC(=O)c2ccc3[nH]ncc3c2)cc1`, the remaining activity was 46% (TEK R849W; enzyme activity, inhibitor; 10 µM).
For `CC(C)(C)c1nc(-c2cccc(NS(=O)(=O)c3c(F)cccc3F)c2F)c(-c2ccnc(N)n2)s1`, the remaining activity was 58% (TEK; enzyme activity, inhibitor, radiometric; 1 µM).
`Cc1ccc(C(=O)NCc2ccsc2)cc1C#Cc1cn(C(C)C)c2ncnc(N)c12` gave an activity vs control of 6% (TEK; enzyme activity, inhibitor; 1 µM).
`O=C(CSc1nc2nccnc2c(=O)n1CCc1ccccc1)Nc1nccs1` gave an inhibition of 6% (TEK; enzyme activity, inhibitor; 10 µM).
The inhibition of `CCOc1cc(-c2nncn2C)ccc1Nc1ncc2cc(C)nc(NCC(C)(C)C)c2n1` is reported as under 15% (TEK; enzyme activity, inhibitor, FRET; 1 µM).
`COc1cc(/C=C/C(=O)CC(=O)/C=C/c2ccc(O)c(OC)c2)ccc1O` gave an activity vs control of 112% (TEK; enzyme activity, inhibitor; 1 µM).
`COc1cc2ncnc(Nc3ccc(Oc4ccccc4)c(C)c3C)c2cc1OC` gave an inhibition of 6% (TEK; enzyme activity, inhibitor; 1 µM).
`CCOC(=O)c1cc2cc(-c3cc(C(=O)NCc4ccc(C(=O)O)cc4)nn3C)ccc2[nH]1` gave a remaining binding of 83% (TEK; cell-free assay, competition with immobilised ligand; 0.1 µM).
For `COc1cc(Nc2cnc(C#N)c(O[C@H](C)CN(C)C)n2)ncc1-c1cnn(C)c1`, the remaining activity was 102% (TEK; enzyme activity, inhibitor, radiometric; 1 µM).
`Cc1cc(NC(=O)c2cccc3cc(-c4cccc5[nH]nc(N)c45)ccc23)ccc1F` has an activity vs control of 93% (TEK R849W; enzyme activity, inhibitor; 0.1 µM).
`O=C(Nc1cnn(-c2csc(C(=O)NC3COC3)c2)c1)Nc1ccccc1Cl` has a remaining activity of 100% (TEK; enzyme activity, inhibitor; 5 µM).
The remaining activity of `Cc1cnc(NC2CCOCC2)nc1-n1cnc(C(=O)NC(CN)c2cc(F)cc(Cl)c2)c1` (stereo not drawn) is reported as 105% (TEK; enzyme activity, inhibitor, radiometric; 1 µM).
With `CNC(=O)c1cc(Oc2ccc(NC(=O)Nc3ccc(Cl)c(C(F)(F)F)c3)cc2)ccn1` the remaining signal was 104% (TEK; cell-free assay; 0.5 µM).
`CN(C)c1ncnc(-c2ccc3nc(Nc4cc(CN5CCN(C(=O)CC(F)(F)F)CC5)ccn4)[nH]c3c2)c1Cl` has a remaining binding of 87% (TEK; cell-free assay, competition with immobilised ligand; 1 µM).
With `Cc1ccc(NC(=O)c2ccc(C)c(C(F)(F)F)c2)cc1C#Cc1nn(C2CCC(O)CC2)c2ncnc(N)c12` (stereo not drawn) the remaining activity was 0% (TEK Y897S; enzyme activity, inhibitor; 10 µM).
The remaining signal of `Cc1ccc(Nc2nccc(N(C)c3ccc4c(C)n(C)nc4c3)n2)cc1S(N)(=O)=O` is reported as 69.3% (TEK; cell-free assay; 0.5 µM).
For `O=C(Nc1cnn(-c2csc(C(=O)NC3COC3)c2)c1)Nc1c(F)cccc1Cl`, the remaining activity was 105% (TEK; enzyme activity, inhibitor; 5 µM).
With `CCCCN(CCCC)C(=O)CN1C[C@@H](c2cc(OC)c3c(c2)OCO3)[C@H](C(=O)O)[C@H]1CC(C)(C)CCC` the remaining binding was 100% (TEK; cell-free assay, competition with immobilised ligand; 1 µM).
With `Cc1[nH]c(/C=C2\C(=O)Nc3ccc(F)cc32)c(C)c1C(=O)N[C@H]1CCN(C(=O)N(C)C)C1` the remaining activity was 87% (TEK; enzyme activity, inhibitor; 1 µM).
The remaining binding of `CCc1ccccc1C(=O)Nc1n[nH]c2c(C)c(F)c(C3C(C#N)=C(C)N(C)C(C)=C3C#N)cc12` is reported as 91% (TEK; cell-free assay, competition with immobilised ligand; 1 µM).
`CCN(CC)CCNC(=O)c1c(C)[nH]c(/C=C2\C(=O)Nc3ccc(F)cc32)c1C` gave an inhibition of 74% (TEK; enzyme activity, inhibitor; 10 µM).
`Cc1noc([C@H]2C[C@@H](c3ccc(C(F)(F)F)cc3)CN(C(=O)N3CCS(=O)(=O)C3)C2)n1` gave a remaining binding of 100% (TEK; cell-free assay, competition with immobilised ligand; 1 µM).
The inhibition of `CNC(=O)c1cc2c(Oc3ccc(NC(=O)C4(C(=O)Nc5ccc(F)cc5)CC4)cc3)ccnc2cc1OC` is reported as 96% (TEK Y897S; enzyme activity, inhibitor, radiometric; 1 µM).
The remaining binding of `O=C(Nc1cnc(Oc2ccc(F)cc2)nc1)N1CCc2ncccc2[C@@H]1c1ccc(F)cc1` is reported as 93% (TEK; cell-free assay, competition with immobilised ligand; 1 µM).
`CNCc1ccc(-c2cc(-c3nc(-c4ccc(S(=O)(=O)C(C)C)cc4)cnc3N)on2)cc1` gave an inhibition of 44% (TEK; enzyme activity, inhibitor; 2 µM).
The remaining binding of `CCOCCn1cc(C(=O)Nc2ccc(-n3nc(-c4cccnc4)cc3C(F)(F)F)cn2)ccc1=O` is reported as 87% (TEK; cell-free assay, competition with immobilised ligand; 1 µM).
For `Nc1ncnc2occ(-c3ccc(NC(=O)Nc4cc(C(F)(F)F)ccc4F)cc3)c12`, the remaining signal was 0% (TEK; cell-free assay; 20 µM).
